Values belong to the compound of their own block, whether it stands above or below them.
Assays:
Type in all cases: tissue-based
[1] = target: T1, Muscarinic acetylcholine receptor M2 (Sus scrofa) (UniProt P06199); test: Inhibition of [3H]NMS dissociation from muscarinic acetylcholine receptor M2 of pig heart ventricle homogenates; n=5
T1 sequence (whole entry): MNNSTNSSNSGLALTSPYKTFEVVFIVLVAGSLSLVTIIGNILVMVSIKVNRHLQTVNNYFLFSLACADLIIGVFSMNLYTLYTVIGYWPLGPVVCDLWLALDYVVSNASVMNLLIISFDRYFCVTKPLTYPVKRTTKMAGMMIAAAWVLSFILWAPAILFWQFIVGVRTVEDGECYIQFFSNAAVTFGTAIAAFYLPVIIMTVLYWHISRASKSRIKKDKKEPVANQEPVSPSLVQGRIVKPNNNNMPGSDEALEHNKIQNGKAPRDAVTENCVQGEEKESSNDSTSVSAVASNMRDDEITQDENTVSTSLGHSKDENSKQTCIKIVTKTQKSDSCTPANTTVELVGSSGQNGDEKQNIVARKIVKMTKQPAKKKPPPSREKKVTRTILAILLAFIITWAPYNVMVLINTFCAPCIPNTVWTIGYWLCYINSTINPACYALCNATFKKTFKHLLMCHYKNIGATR
Summary of the method: (§1)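 Two-point kinetic dissociation assay in porcine heart homogenates (M2) at 37 °C, 3 mM MgHPO4/50 mM Tris-HCl, pH 7.3. Membranes were preincubated 30 min with 0.2 nM [3H]NMS. Dissociation was started by 1 µM atropine alone or plus test compound, and specific binding measured at t = 0 and 10. Apparent k-1 relative to control was plotted against log concentration and fitted by four-parameter logistic (slope unity) for EC50,diss.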

[2] = target: T1, Muscarinic acetylcholine receptor M2 (Sus scrofa); test: Cooperativity for muscarinic acetylcholine receptor M2 of pig heart ventricle homogenates; n=5
Summary of the method: (§2)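 Pig heart ventricle homogenate (M2) equilibrium binding at 37 °C in 3 mM MgHPO4/50 mM Tris-HCl, pH 7.3. Increasing concentrations of test compound were incubated with membranes and 0.2 nM [3H]NMS. Incubation time for equilibrium in presence of allosteric agent was computed from dissociation kinetics. Nonspecific binding was defined with 1 µM atropine. Bound and free were separated by vacuum filtration, with scintillation counting.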

[3] = target: T1, Muscarinic acetylcholine receptor M2 (Sus scrofa); test: Affinity for muscarinic acetylcholine receptor M2 of pig heart ventricle homogenates; n=5; summary of the method: as §2
[4] = target: T1, Muscarinic acetylcholine receptor M2 (Sus scrofa); test: Inhibition of [3H]NMS dissociation from muscarinic acetylcholine receptor M2 of pig heart ventricle homogenates; n=11; summary of the method: as §1
[5] = target: T1, Muscarinic acetylcholine receptor M2 (Sus scrofa); test: Cooperativity for muscarinic acetylcholine receptor M2 of pig heart ventricle homogenates; n=8; summary of the method: as §2
[6] = target: T1, Muscarinic acetylcholine receptor M2 (Sus scrofa); test: Affinity for muscarinic acetylcholine receptor M2 of pig heart ventricle homogenates; n=8; summary of the method: as §2
[7] = target: T1, Muscarinic acetylcholine receptor M2 (Sus scrofa); test: Inhibition of [3H]NMS dissociation from muscarinic acetylcholine receptor M2 of pig heart ventricle homogenates; n=6; summary of the method: as §1
[8] = target: T1, Muscarinic acetylcholine receptor M2 (Sus scrofa); test: Cooperativity for muscarinic acetylcholine receptor M2 of pig heart ventricle homogenates; n=4; summary of the method: as §2
[9] = target: T1, Muscarinic acetylcholine receptor M2 (Sus scrofa); test: Affinity for muscarinic acetylcholine receptor M2 of pig heart ventricle homogenates; n=4; summary of the method: as §2
[10] = target: T1, Muscarinic acetylcholine receptor M2 (Sus scrofa); test: Inhibition of [3H]NMS dissociation from muscarinic acetylcholine receptor M2 of pig heart ventricle homogenates; n=3; summary of the method: as §1
[11] = target: T1, Muscarinic acetylcholine receptor M2 (Sus scrofa); test: Cooperativity against muscarinic acetylcholine receptor M2 of pig heart ventricle homogenates; n=; summary of the method: as §2
[12] = target: T1, Muscarinic acetylcholine receptor M2 (Sus scrofa); test: Affinity for muscarinic acetylcholine receptor M2 of pig heart ventricle homogenates; n=3; summary of the method: as §2

- pEC50 diss [1]: 7.73
- p alpha [2]: 0.56
- pKA [3]: 7.41
SMILES: CC(C)(CN1C(=O)c2ccccc2C1=O)C[N+](C)(C)CCCCCC[N+](C)(C)CC(C)(C)CN1C(=O)c2cccc3cccc(c23)C1=O

- pEC50 diss [4]: 8.36
- p alpha [5]: 0.37
- pKA [6]: 8.29
SMILES: CC(C)(CN1C(=O)c2cccc3cccc(c23)C1=O)C[N+](C)(C)CCCCCC[N+](C)(C)CCCN1C(=O)c2ccccc2C1=O

- pEC50 diss [7]: 6.94
- p alpha [8]: -0.2
- pKA [9]: 7.24
SMILES: C[N+](C)(CCCCCC[N+](C)(C)CCCN1C(=O)c2cccc3cccc(c23)C1=O)CCCN1C(=O)c2ccccc2C1=O

- pEC50 diss [10]: 7.28
- p alpha [11]: -0.01
- pKA [12]: 7.28
SMILES: CC(C)(CN1C(=O)c2ccccc2C1=O)C[N+](C)(C)CCCCCC[N+](C)(C)CCCN1C(=O)c2cccc3cccc(c23)C1=O

Reference: ChEMBL document CHEMBL1143553, “Muscarinic allosteric enhancers of ligand binding: pivotal pharmacophoric elements in hexamethonio-type agents” (J Med Chem, 2005)
